# In ChEMBL document CHEMBL1123924, “Structure-activity studies of antagonists of luteinizing hormone-releasing hormone with emphasis on the amino-terminal region” (1987):
# Non-standard residues stand in square brackets, D forms with d. Residues, ends and D or L forms follow the SMILES beside them. d(hArg(Et2)) = CCN=C(NCC)NCCCC[C@@H](N)C(=O)O; dPhe(4-Cl) = N[C@H](Cc1ccc(Cl)cc1)C(=O)O; d2Nal = N[C@H](Cc1ccc2ccccc2c1)C(=O)O
# Tests used:
# Assay type in all cases: functional
# Rattus norvegicus [1] = organism: Rattus norvegicus; experiment: Antiovulatory activity was expressed as the percentage of 10 rats blocked at a dose 3 ug.
# In short: (§1)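 Sprague-Dawley rats given peptide by subcutaneous injection at noon on the day of proestrus, in 40% propane-1,2-diol–0.9% saline vehicle. Oviducts examined for ova the following day.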
# Rattus norvegicus [2] = organism: Rattus norvegicus; experiment: Antiovulatory activity was expressed as the percentage of 8 rats blocked at a dose 3 ug.; in short: as §1
# Rattus norvegicus [3] = organism: Rattus norvegicus; experiment: Antiovulatory activity was expressed as the percentage of 8 rats blocked at a dose 1 ug.; in short: as §1
# Rattus norvegicus [4] = organism: Rattus norvegicus; experiment: Antiovulatory activity was expressed as the percentage of 8 rats blocked at a dose 7.5 ug.; in short: as §1
# Rattus norvegicus [5] = organism: Rattus norvegicus; experiment: Antiovulatory activity was expressed as the percentage of 9 rats blocked at a dose 3 ug.; in short: as §1
# Rattus norvegicus [6] = organism: Rattus norvegicus; experiment: Antiovulatory activity was expressed as the percentage of 10 rats blocked at a dose 0.5 ug.; in short: as §1
# Rattus norvegicus [7] = organism: Rattus norvegicus; experiment: Antiovulatory activity was expressed as the percentage of 9 rats blocked at a dose 1 ug.; in short: as §1
# Rattus norvegicus [8] = organism: Rattus norvegicus; experiment: Antiovulatory activity was expressed as the percentage of 16 rats blocked at a dose 1 ug.; in short: as §1
# Rattus norvegicus [9] = organism: Rattus norvegicus; experiment: Antiovulatory activity was expressed as the percentage of 7 rats blocked at a dose 3 ug.; in short: as §1
# Rattus norvegicus [10] = organism: Rattus norvegicus; experiment: Antiovulatory activity was expressed as the percentage of 9 rats blocked at a dose 7.5 ug.; in short: as §1
# Rattus norvegicus [11] = organism: Rattus norvegicus; experiment: Antiovulatory activity was expressed as the percentage of 11 rats blocked at a dose 1 ug.; in short: as §1
# Rattus norvegicus [12] = organism: Rattus norvegicus; experiment: Antiovulatory activity was expressed as the percentage of 11 rats blocked at a dose 0.5 ug.; in short: as §1
# Rattus norvegicus [13] = organism: Rattus norvegicus; experiment: Antiovulatory activity was expressed as the percentage of 13 rats blocked at a dose 1 ug.; in short: as §1
# Rattus norvegicus [14] = organism: Rattus norvegicus; experiment: Antiovulatory activity was expressed as the percentage of 10 rats blocked at a dose 1 ug.; in short: as §1
# Rattus norvegicus [15] = organism: Rattus norvegicus; experiment: Antiovulatory activity was expressed as the percentage of 10 rats blocked at a dose 1.5 ug.; in short: as §1
smiles,measurement,setting,value
CC(=O)N[C@H](Cc1ccc2ccccc2c1)C(=O)N[C@H](Cc1ccc2ccccc2c1)C(=O)N[C@H](Cc1c[nH]cn1)C(=O)N[C@@H](CO)C(=O)N[C@@H](Cc1ccc(O)cc1)C(=O)N[C@H](CCCN=C(N)N)C(=O)N[C@@H](Cc1ccccc1)C(=O)N[C@@H](CCCN=C(N)N)C(=O)N1CCC[C@H]1C(=O)N[C@H](C)C(N)=O,Antiovulatory activity,Rattus norvegicus [1],0%
CC(=O)N[C@H](Cc1ccc2ccccc2c1)C(=O)N[C@H](Cc1ccc(Cl)cc1)C(=O)N[C@H](Cc1ccc(Cl)cc1)C(=O)N[C@@H](CO)C(=O)N[C@@H](Cc1ccc(O)cc1)C(=O)N[C@H](CCCN=C(N)N)C(=O)N[C@@H](Cc1ccccc1)C(=O)N[C@@H](CCCN=C(N)N)C(=O)N1CCC[C@H]1C(=O)N[C@H](C)C(N)=O,Antiovulatory activity,Rattus norvegicus [2],63%
same,Antiovulatory activity,Rattus norvegicus [3],0%
CC(=O)N[C@H](Cc1ccc(Cl)cc1)C(=O)N[C@H](Cc1ccc(Cl)cc1)C(=O)N[C@H](Cc1c[nH]c2ccccc12)C(=O)N[C@@H](CO)C(=O)N[C@@H](Cc1ccc(O)cc1)C(=O)N[C@H](Cc1ccc2ccccc2c1)C(=O)N[C@@H](Cc1ccccc1)C(=O)N[C@@H](CCCN=C(N)N)C(=O)N1CCC[C@H]1C(=O)N[C@H](C)C(N)=O,Antiovulatory activity,Rattus norvegicus [4],0%
CC(=O)N[C@H](Cc1ccc2ccccc2c1)C(=O)N[C@H](Cc1ccc2ccccc2c1)C(=O)N[C@H](Cc1ccc2ccccc2c1)C(=O)N[C@@H](CO)C(=O)N[C@@H](Cc1ccc(O)cc1)C(=O)N[C@H](CCCN=C(N)N)C(=O)N[C@@H](Cc1ccccc1)C(=O)N[C@@H](CCCN=C(N)N)C(=O)N1CCC[C@H]1C(=O)N[C@H](C)C(N)=O,Antiovulatory activity,Rattus norvegicus [5],15%
CC(=O)N[C@H](Cc1c[nH]c2ccccc12)C(=O)N[C@H](Cc1ccccc1)C(=O)N[C@H](Cc1ccccc1)C(=O)N[C@@H](CO)C(=O)N[C@@H](Cc1ccc(O)cc1)C(=O)N[C@H](CCCN=C(N)N)C(=O)N[C@@H](Cc1ccccc1)C(=O)N[C@@H](CCCN=C(N)N)C(=O)N1CCC[C@H]1C(=O)N[C@H](C)C(N)=O,Antiovulatory activity,Rattus norvegicus [1],0%
CC(=O)N[C@H](Cc1ccccc1)C(=O)N[C@H](Cc1ccccc1)C(=O)N[C@H](Cc1ccccc1)C(=O)N[C@@H](CO)C(=O)N[C@@H](Cc1ccc(O)cc1)C(=O)N[C@H](CCCN=C(N)N)C(=O)N[C@@H](Cc1ccccc1)C(=O)N[C@@H](CCCN=C(N)N)C(=O)N1CCC[C@H]1C(=O)N[C@H](C)C(N)=O,Antiovulatory activity,Rattus norvegicus [2],0%
CC(=O)N[C@H](Cc1ccc(Cl)cc1)C(=O)N[C@H](Cc1ccccc1)C(=O)N[C@H](Cc1ccccc1)C(=O)N[C@@H](CO)C(=O)N[C@@H](Cc1ccc(O)cc1)C(=O)N[C@H](CCCN=C(N)N)C(=O)N[C@@H](Cc1ccccc1)C(=O)N[C@@H](CCCN=C(N)N)C(=O)N1CCC[C@H]1C(=O)N[C@H](C)C(N)=O,Antiovulatory activity,Rattus norvegicus [2],63%
CC(=O)N[C@H](Cc1ccc2ccccc2c1)C(=O)N[C@H](Cc1ccc(Cl)cc1)C(=O)N[C@H](Cc1ccccc1)C(=O)N[C@@H](CO)C(=O)N[C@@H](Cc1ccc(O)cc1)C(=O)N[C@H](CCCN=C(N)N)C(=O)N[C@@H](Cc1ccccc1)C(=O)N[C@@H](CCCN=C(N)N)C(=O)N1CCC[C@H]1C(=O)N[C@H](C)C(N)=O,Antiovulatory activity,Rattus norvegicus [6],10%
same,Antiovulatory activity,Rattus norvegicus [7],56%
CC(=O)N[C@H](Cc1ccc2ccccc2c1)C(=O)N[C@H](Cc1ccc2ccccc2c1)C(=O)N[C@H](Cc1ccccc1)C(=O)N[C@@H](CO)C(=O)N[C@@H](Cc1ccc(O)cc1)C(=O)N[C@H](CCCN=C(N)N)C(=O)N[C@@H](Cc1ccccc1)C(=O)N[C@@H](CCCN=C(N)N)C(=O)N1CCC[C@H]1C(=O)N[C@H](C)C(N)=O,Antiovulatory activity,Rattus norvegicus [1],100%
CC(=O)N[C@H](Cc1ccc2ccccc2c1)C(=O)N[C@H](Cc1ccccc1)C(=O)N[C@H](Cc1ccc(O)cc1)C(=O)N[C@@H](CO)C(=O)N[C@@H](Cc1ccc(O)cc1)C(=O)N[C@H](CCCN=C(N)N)C(=O)N[C@@H](Cc1ccccc1)C(=O)N[C@@H](CCCN=C(N)N)C(=O)N1CCC[C@H]1C(=O)N[C@H](C)C(N)=O,Antiovulatory activity,Rattus norvegicus [7],0%
CC(=O)N[C@H](Cc1ccc2ccccc2c1)C(=O)N[C@H](Cc1ccc(O)cc1)C(=O)N[C@H](Cc1ccc(O)cc1)C(=O)N[C@@H](CO)C(=O)N[C@@H](Cc1ccc(O)cc1)C(=O)N[C@H](CCCN=C(N)N)C(=O)N[C@@H](Cc1ccccc1)C(=O)N[C@@H](CCCN=C(N)N)C(=O)N1CCC[C@H]1C(=O)N[C@H](C)C(N)=O,Antiovulatory activity,Rattus norvegicus [3],0%
CC(=O)N[C@H](Cc1ccc2ccccc2c1)C(=O)N[C@H](Cc1ccc(O)cc1)C(=O)N[C@H](Cc1ccccc1)C(=O)N[C@@H](CO)C(=O)N[C@@H](Cc1ccc(O)cc1)C(=O)N[C@H](CCCN=C(N)N)C(=O)N[C@@H](Cc1ccccc1)C(=O)N[C@@H](CCCN=C(N)N)C(=O)N1CCC[C@H]1C(=O)N[C@H](C)C(N)=O,Antiovulatory activity,Rattus norvegicus [8],0%
same,Antiovulatory activity,Rattus norvegicus [9],14%
CC(=O)N[C@H](Cc1ccc2ccccc2c1)C(=O)N[C@H](Cc1ccccc1)C(=O)N[C@H](Cc1ccccc1)C(=O)N[C@@H](CO)C(=O)N[C@@H](Cc1ccc(O)cc1)C(=O)N[C@H](CCCN=C(N)N)C(=O)N[C@@H](CC1CCCCC1)C(=O)N[C@@H](CCCN=C(N)N)C(=O)N1CCC[C@H]1C(=O)N[C@H](C)C(N)=O,Antiovulatory activity,Rattus norvegicus [6],80%
CC(=O)N[C@H](Cc1ccc(Cl)cc1)C(=O)N[C@H](Cc1ccc(Cl)cc1)C(=O)N[C@H](Cc1c[nH]c2ccccc12)C(=O)N[C@@H](CO)C(=O)N[C@@H](Cc1ccc(O)cc1)C(=O)N[C@H](Cc1ccccc1)C(=O)N[C@@H](Cc1ccccc1)C(=O)N[C@@H](CCCN=C(N)N)C(=O)N1CCC[C@H]1C(=O)N[C@H](C)C(N)=O,Antiovulatory activity,Rattus norvegicus [4],8%
CC(=O)N[C@H](Cc1ccc2ccccc2c1)C(=O)N[C@H](Cc1ccc2ccccc2c1)C(=O)N[C@H](Cc1c(F)c(F)c(F)c(F)c1F)C(=O)N[C@@H](CO)C(=O)N[C@@H](Cc1ccc(O)cc1)C(=O)N[C@H](CCCN=C(N)N)C(=O)N[C@@H](Cc1ccccc1)C(=O)N[C@@H](CCCN=C(N)N)C(=O)N1CCC[C@H]1C(=O)N[C@H](C)C(N)=O,Antiovulatory activity,Rattus norvegicus [10],0%
CC(=O)N[C@H](Cc1ccc2ccccc2c1)C(=O)N[C@H](Cc1ccc2ccccc2c1)C(=O)N[C@H](Cc1ccc(O)cc1)C(=O)N[C@@H](CO)C(=O)N[C@@H](Cc1ccc(O)cc1)C(=O)N[C@H](CCCN=C(N)N)C(=O)N[C@@H](Cc1ccccc1)C(=O)N[C@@H](CCCN=C(N)N)C(=O)N1CCC[C@H]1C(=O)N[C@H](C)C(N)=O,Antiovulatory activity,Rattus norvegicus [11],9%
same,Antiovulatory activity,Rattus norvegicus [2],38%
same,Antiovulatory activity,Rattus norvegicus [10],100%
CCNC(=NCCCC[C@@H](NC(=O)[C@H](Cc1ccc(O)cc1)NC(=O)[C@H](CO)NC(=O)[C@@H](Cc1c[nH]c2ccccc12)NC(=O)[C@@H](Cc1ccc(Cl)cc1)NC(=O)[C@@H](Cc1ccc2ccccc2c1)NC(C)=O)C(=O)N[C@@H](Cc1ccccc1)C(=O)N[C@@H](CCCN=C(N)N)C(=O)N1CCC[C@H]1C(=O)N[C@H](C)C(N)=O)NCC (Ac-[d2Nal][dPhe(4-Cl)][dW]SY[d(hArg(Et2))]FRP[dA]-NH2),Antiovulatory activity,Rattus norvegicus [3],63%
CC(=O)N[C@H](Cc1ccc2ccccc2c1)C(=O)N[C@H](Cc1ccc(Cl)cc1)C(=O)N[C@H](Cc1c[nH]c2ccccc12)C(=O)N[C@@H](CO)C(=O)N[C@@H](Cc1ccc(O)cc1)C(=O)N[C@H](CCCN=C(N)N)C(=O)N[C@@H](Cc1ccccc1)C(=O)N[C@@H](CCCN=C(N)N)C(=O)N1CCC[C@H]1C(=O)N[C@H](C)C(N)=O (HELM PEPTIDE1{[ac].[O=C([C@@H](Cc1ccc2ccccc2c1)N[*:1])[*:2]].[O=C([C@@H](Cc1ccc(Cl)cc1)N[*:1])[*:2]].[dW].S.Y.[dR].F.R.P.[dA].[am]}$$$$V2.0),Antiovulatory activity,Rattus norvegicus [12],64%
CC(=O)N[C@H](Cc1ccc2ccccc2c1)C(=O)N[C@H](Cc1ccc(Cl)cc1)C(=O)N[C@H](Cc1c[nH]c2ccccc12)C(=O)N[C@@H](CO)C(=O)N[C@@H](Cc1ccc(O)cc1)C(=O)N[C@H](CCCN=C(N)N)C(=O)N[C@@H](CC(C)C)C(=O)N[C@@H](CCCN=C(N)N)C(=O)N1CCC[C@H]1C(=O)N[C@H](C)C(N)=O (HELM PEPTIDE1{[ac].[O=C([C@@H](Cc1ccc2ccccc2c1)N[*:1])[*:2]].[O=C([C@@H](Cc1ccc(Cl)cc1)N[*:1])[*:2]].[dW].S.Y.[dR].L.R.P.[dA].[am]}$$$$V2.0),Antiovulatory activity,Rattus norvegicus [13],77%
CC(=O)N[C@H](Cc1ccc(Cl)cc1)C(=O)N[C@H](Cc1ccc(Cl)cc1)C(=O)N[C@H](Cc1c[nH]c2ccccc12)C(=O)N[C@@H](CO)C(=O)N[C@@H](Cc1ccc(O)cc1)C(=O)N[C@H](CCCN=C(N)N)C(=O)N[C@@H](Cc1ccccc1)C(=O)N[C@@H](CCCN=C(N)N)C(=O)N1CCC[C@H]1C(=O)N[C@H](C)C(N)=O (HELM PEPTIDE1{[ac].[O=C([C@@H](Cc1ccc(Cl)cc1)N[*:1])[*:2]].[O=C([C@@H](Cc1ccc(Cl)cc1)N[*:1])[*:2]].[dW].S.Y.[dR].F.R.P.[dA].[am]}$$$$V2.0),Antiovulatory activity,Rattus norvegicus [14],70%
same,Antiovulatory activity,Rattus norvegicus [1],100%
CC(=O)N[C@H](Cc1ccc(Cl)cc1)C(=O)N[C@H](Cc1ccc(Cl)cc1)C(=O)N[C@H](Cc1c[nH]c2ccccc12)C(=O)N[C@@H](CO)C(=O)N[C@@H](Cc1ccc(O)cc1)C(=O)N[C@H](CCCN=C(N)N)C(=O)N[C@@H](CC(C)C)C(=O)N[C@@H](CCCN=C(N)N)C(=O)N1CCC[C@H]1C(=O)N[C@H](C)C(N)=O (HELM PEPTIDE1{[ac].[O=C([C@@H](Cc1ccc(Cl)cc1)N[*:1])[*:2]].[O=C([C@@H](Cc1ccc(Cl)cc1)N[*:1])[*:2]].[dW].S.Y.[dR].L.R.P.[dA].[am]}$$$$V2.0),Antiovulatory activity,Rattus norvegicus [15],10%
same,Antiovulatory activity,Rattus norvegicus [5],67%
